# Most compounds without a hit are left out; they make up all but 4.4% or so of the library.
# AI-2 QS mod = Vibrio harveyi AI-2 quorum sensing modulators, primary screen, JMH597 strain, luminescence/OD600 ratio | AID 2094, 2009 | Vibrio harveyi JMH597 AI-2 luminescence/OD600 ratio, 9 h; stronger effect = lower value; strain lacks LuxN and CqsS sensors; 0 = neutral-control median | activity change, % at 7.5 µM | hit rate 0.4% among 300,000; in the data active = activity change below about -75%, passing the limit was not always enough;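 note: luminescence divided by OD600 gain over 9 h not by final OD600 alone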
# AHR act = AHR activators, primary screen, cell-based, luminescence, luciferase reporter, human | Aryl hydrocarbon receptor (Homo sapiens), P35869 | AHR-responsive luciferase reporter cells | activation, % at 5 µM | hit rate 2.5% among 320,000 | AID 2796, 2010; in the data active = activation above about 47%
# MsrA act = bovine MsrA enzyme activators, primary screen, biochemical, absorbance, HTS. purified bovine MsrA, absorbance read-out. hit rate 0.3% among 360,000. AID 602163, 2012. activation, % at 10.6 µM; in the data active = activation above about 7.5%
# MsrA inh = bovine MsrA enzyme inhibitors, primary screen, biochemical, absorbance, HTS | AID 651718, 2012 | hit rate 0.75% among 360,000 | Methionine sulfoxide reductase A (Bos taurus) | inhibition, % at 15.5 µM | purified bovine MsrA, absorbance read-out; in the data active = inhibition above about 4.5%
# TbMetRS inhib = T. brucei MetRS inhibitors, primary screen, biochemical, luminescence. methionyl-tRNA synthetase (Trypanosoma brucei brucei). purified T. brucei MetRS, ATP depletion, Kinase-Glo luminescence. inhibition, % at 11.9 µM. hit rate 0.4% among 360,000;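 active = inhibition above a per-plate cutoff of the control wells' mean inhibition plus 3 SD, cut at about 5.5% in these data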
#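 Dosing: 11.9 µM compound single dose, 0.9% DMSO; Assay system: purified T. brucei MetRS enzyme; Measured by: Kinase-Glo luciferase luminescence reporting remaining unconsumed ATP; Schedule: 15 min plus 2 h at 25 °C.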
# HTR2A ag = mouse Htr2a agonists via beta-arrestin recruitment, primary screen, cell-based, luminescence. 5-hydroxytryptamine receptor 2A (Mus musculus), P35363. CHO-K1 mHTR2A beta-arrestin complementation; percent of 30 µM serotonin response. activation, % at 7.6 µM. hit rate 0.66% among 360,000;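 active = activation above a run cutoff, the mean activation of all tested compounds plus 3 SD, cut at about 14% in these data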
# Target sequence (P35363 whole entry, looked up): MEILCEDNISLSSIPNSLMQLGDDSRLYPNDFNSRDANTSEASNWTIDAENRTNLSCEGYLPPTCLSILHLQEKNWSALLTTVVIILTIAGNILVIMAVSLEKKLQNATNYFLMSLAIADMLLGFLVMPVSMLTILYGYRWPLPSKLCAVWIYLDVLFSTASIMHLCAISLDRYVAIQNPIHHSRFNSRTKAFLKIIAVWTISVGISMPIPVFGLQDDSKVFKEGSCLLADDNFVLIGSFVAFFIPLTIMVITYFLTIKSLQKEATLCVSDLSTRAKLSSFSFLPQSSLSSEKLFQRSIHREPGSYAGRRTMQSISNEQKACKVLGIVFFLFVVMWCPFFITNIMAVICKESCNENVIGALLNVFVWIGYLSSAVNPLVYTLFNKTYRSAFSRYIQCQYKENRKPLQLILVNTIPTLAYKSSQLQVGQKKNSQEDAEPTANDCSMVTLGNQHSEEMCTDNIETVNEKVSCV
# Hits are given with their value; n = inactive; x = no result shown.
SMILES,AI-2 QS mod,AHR act,MsrA act,MsrA inh,TbMetRS inhib,HTR2A ag
COc1ccc(C(=O)Nc2ccccc2C(=O)Nc2cc(C)ccn2)cc1,n,56,n,n,n,n
C/C(=N\Nc1nc(C)cc(-c2ccccc2)n1)c1ccc(C)o1,n,47,n,n,n,n
COc1ccc(Nc2cc(C)nc3ncnn23)cc1Cl,n,68,n,n,n,n
Cn1c(-c2ccccc2)n[nH]c1=S,n,n,n,n,n,n
Cc1ccc(OCc2cc(C(=O)NCCc3cccnc3)no2)cc1C,-84.2,n,n,n,n,n
O=C(NNC(=O)c1ccc2c(=O)n3c(nc2c1)CCC3)c1ccc(F)cc1,n,60,n,n,n,n
CN(c1cccc(NC(=O)Nc2cccc(Cl)c2)c1)S(C)(=O)=O,n,77,n,n,n,n
CC(=O)c1ccc(N2CCN(C(=O)c3ccc4c(=O)n(-c5ccccc5)c(=O)[nH]c4c3)CC2)cc1,n,n,n,4.6,n,n
CC1CCN(S(=O)(=O)c2ccc(Cl)cc2Br)CC1,n,n,n,8.8,n,n
CCOC(=O)c1sc(=S)n(-c2ccc(OC)cc2)c1C,n,n,n,n,n,n
Cc1nc2nc(-c3ccccc3)nn2c(C)c1Cl,n,55,n,n,n,n
Nc1nc(Cl)nc2ccc(Br)cc12,n,59,n,n,n,n
COc1ccc(NC(=O)c2cc(-c3ccccc3Cl)on2)cc1,n,56,n,n,n,n
CN(C)S(=O)(=O)c1ccc(/C(O)=C2/C(=O)C(=O)N(CCN3CCCCC3)C2c2cccnc2)cc1 (centres undefined),x,x,n,4.9,n,n
Cc1cc(=O)oc2cc(OCC(O)Cn3ccnc3)ccc12 (centres undefined),n,52,n,n,n,n
O=C(CNC(=O)c1ccc2c(c1)OCO2)N/N=C/c1cc(Br)ccc1O,n,n,n,n,n,n
O=C(OCC(=O)c1ccc[nH]1)c1ccccc1,n,n,n,n,n,n
CC(=O)Nc1ccc(NC(=O)c2cc(-c3ccccc3)nc3ccccc23)cc1,n,x,n,n,n,n
CC1CCN(c2nc(/C=C/c3ccccc3)nc3ccccc23)CC1,n,71.7,n,n,n,n
COc1ccccc1NC(=O)CC(=O)c1ccccc1,n,n,n,n,n,n
COc1cccc(OC)c1C(=O)Nc1ccc2c(c1)Cc1ccccc1-2,n,75,n,n,n,n
Brc1cc2c(cc1-c1nc3ccccc3s1)OCO2,n,53.5,n,n,n,n
CC(C)(C)C(=O)NC(=S)Nc1sc2c(c1C#N)CCCCC2,n,59,n,n,n,n
Nc1[nH]c(N=NC(=O)c2ccccc2O)c2ccccc12,n,n,n,4.6,n,n
Cc1ccc(N=Nc2c(N)nn3c(C)cc(C)nc23)cc1,n,58,n,n,n,n
SMILES,AI-2 QS mod,AHR act,MsrA act,MsrA inh,TbMetRS inhib,HTR2A ag
Cc1sc2nc(CN(Cc3cccs3)C(=O)NC3CCCCC3)[nH]c(=O)c2c1C,n,65.1,n,n,n,n
CCOc1ccc(NC(=O)c2c(OC)cccc2OC)cc1,n,51,n,n,n,n
Cc1cc(C(=O)Nc2ccc(F)cc2)c2ccccc2n1,n,56,n,n,n,n
Cc1ccc2cccc(OCc3ccc(Br)cc3)c2n1,n,73,n,n,n,n
CN(CC1CCCN(CCc2ccc(Cl)cc2)C1)C(=O)c1ccco1 (centres undefined),n,n,n,n,n,n
Clc1ccc(Nc2ncnc3ccc(Br)cc23)cc1,n,67,n,n,n,n
CCOc1ccc(/C=N/Nc2ccccn2)cc1OC,n,n,n,n,n,n
Cc1c(C(=O)NC2CCCC2)oc2ccccc12,x,61,n,n,n,n
Cn1c(-c2ccccc2Br)n[nH]c1=S,n,n,n,n,n,n
Clc1ccc(-c2cnc3ccccc3n2)cc1,n,52.5,n,n,n,n
O=c1c2ccccc2sn1-c1ccccc1F,x,x,n,n,n,n
CC(C)c1c(C(=O)N/N=C/C=C/c2ccccc2)nnn1-c1nonc1N,n,n,n,n,n,n
O=C(CCc1nnc2ccc(NCc3ccccc3Cl)nn12)NC1CCCCC1,n,n,n,n,n,n
O=C1c2ccccc2S(=O)(=O)N1CC1CC(c2ccccc2)=NO1 (centres undefined),n,n,n,n,n,n
COCn1c(-c2cccc(Br)c2)nc2ccccc21,n,53,n,n,n,n
COc1ccc(C(=O)NNC(=O)COc2ccc(Cl)cc2)c(OC)c1,n,73,n,n,n,n
COc1ccc(-c2cc(-c3c(O)c(OC)c4occc4c3OC)[nH]n2)cc1,n,68.8,n,n,n,n
CCOCCCNC(=O)C1c2ccccc2C(=O)N2CCc3ccccc3C12 (centres undefined),n,76,n,n,n,n
COc1ccc(N2CCN(C(=O)C(Cc3ccccc3)n3cccc3)CC2)cc1 (centres undefined),n,n,n,n,n,n
COC(=O)c1ccc(NC(=O)C(=O)c2c[nH]c3ccccc23)cc1,n,n,n,n,n,n
O=C(NCCc1ccccc1Cl)[C@@H]1CCCN1C(=O)[C@@H](NS(=O)(=O)c1ccc(F)cc1F)c1ccccc1,x,x,x,n,x,x
COC(=O)[C@]12C[C@H](CC(=O)NCc3cccc(C(F)(F)F)c3)C(=O)N(Cc3ccccc3)C1=C[C@H](C(C)(C)C)O[C@@H]2C,x,x,x,n,x,x
O=C(Cc1ccccc1)Nc1nnc(-c2cccs2)s1,n,69,n,n,n,n
COc1ccc(-c2noc(CCC(=O)N3CCN(c4cccc(Cl)c4)CC3)n2)cc1,x,x,n,n,n,n
COc1cccc(-c2nc(NCc3cccnc3)c3ccccc3n2)c1O,n,x,n,n,n,n
SMILES,AI-2 QS mod,AHR act,MsrA act,MsrA inh,TbMetRS inhib,HTR2A ag
S=c1[nH]nc(COc2ccccc2)n1/N=C/c1cccs1,n,n,n,n,n,n
O=c1cc(/C=C/c2c(F)cccc2Cl)[nH]c2ccccc12,n,61,n,n,n,n
O=C(Nc1ccc(Nc2cccnc2)cc1)c1c[nH]c2ccccc12,x,x,x,n,x,x
O=[N+]([O-])c1cccc(SSc2cccc([N+](=O)[O-])c2)c1,x,x,17,n,n,n
O=c1cc(/C=C/c2ccccc2)oc2ccccc12,n,60,n,n,n,n
COc1cc2c(cc1OC)[C@@]1(c3ccccc3)CCCC[C@H]1[C@@H]2NC(=O)C(F)(F)F,x,x,x,n,x,x
CN1CCSc2ccc(C(=O)Nc3cccc(F)c3)cc21,n,126,n,n,n,n

# Assay outcomes (PubChem)
